Experimental data: ChEMBL document CHEMBL1136718, “Synthesis and cytotoxic activity of carboxamide derivatives of benzo[b][1,6]naphthyridines” (J Med Chem, 2003)

Assays:
Jurkat = assay: Growth inhibitory activity against human Jurkat leukemia cell line (JLC); type: functional, cell-based
In short: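 Human Jurkat leukemia (JL_C) cells seeded at 3.75 × 10³/well and grown 4 days with drug. Growth read by sulforhodamine assay. IC50 is the drug concentration that reduces cell number to 50% of control cultures. Independent assays run in duplicate.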

[1] = test system: Lewis lung carcinoma cell line; assay: Growth inhibitory activity against murine Lewis lung carcinoma cell line; type: functional, cell-based; details: Mus musculus
In short: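 Lewis lung carcinoma cells seeded at 10³/well and cultured 4 days with drug. Growth measured by sulforhodamine assay. IC50 is the concentration reducing cell number to 50% of control cultures. Independent duplicate assays.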

P388 = assay: Growth inhibitory activity against murine P388 leukemia cells; type: functional, cell-based; details: Mus musculus
In short: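 P388 murine leukemia cells plated at 4.5 × 10³/well and exposed to drug for 3 days. Growth read by [3H]TdR uptake. IC50 is the concentration reducing cell number to 50% of control. Independent assays done in duplicate.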

[2] = Ratio of growth inhibitory activity against human Jurkat leukemia cell line (JLA- resistant to amsacrine) to that of Jurkat leukemia cell line; type: functional
In short: (§1)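 Parent Jurkat (JL_C) cells and the amsacrine-resistant (JL_A) or doxorubicin-resistant (JL_D) sublines each seeded at 3.75 × 10³/well. Cultured 4 days with drug and read by sulforhodamine assay. The ratio is the subline IC50 divided by the JL_C IC50. Duplicate independent assays.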

[3] = Ratio of growth inhibitory activity against human Jurkat leukemia cell line (JLD- resistant to doxorubicin) to that of Jurkat leukemia cell line; type: functional; in short: as §1
Mus musculus [4] = assay: Number of mice(with Colon 38 tumors) cured after treatment of 2.6 mg/kg/day single dose out of 5 mice; type: functional
In short: (§2)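 BDF1 mice bearing subcutaneous Colon 38 tumors (flank implants of 1 mm³ fragments) were treated at a diameter of about 4-6 mm. They received one intraperitoneal dose of the hydrochloride salt in distilled water, 0.01 mL/g. A cure is a mouse with no measurable tumor 20 days after treatment began, reported over the total mice per group.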

Mus musculus [5] = assay: Number of mice(with Colon 38 tumors) cured after treatment of 3.9 mg/kg/day single dose out of 5 mice; type: functional; in short: as §2
Mus musculus [6] = assay: In vivo antitumor activity against subcutaneous Colon 38 tumors in mice determined as delay in growth after 2.6 mg/kg/day single dose; type: functional
In short: (§3)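 Colon 38 fragments (1 mm³) implanted subcutaneously in one flank of BDF1 mice. Treated at a tumor diameter of about 4-6 mm (7-8 days), five mice per group. A single intraperitoneal dose was given as the hydrochloride in distilled water, 0.01 mL/g. Calipers three times weekly, volume = 0.52a²b. Growth delay is the time for mean volume to reach 4-fold the pretreatment volume.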

Mus musculus [7] = assay: In vivo antitumor activity against subcutaneous Colon 38 tumors in mice determined as delay in growth after 3.9 mg/kg/day single dose; type: functional; in short: as §3
Mus musculus [8] = assay: Number of mice(with Colon 38 tumors) cured after treatment of 30 mg/kg/day single dose out of 5 mice; type: functional
Mus musculus [9] = assay: In vivo antitumor activity against subcutaneous Colon 38 tumors in mice determined as delay in growth after 30 mg/kg/day single dose; type: functional
Mus musculus [10] = assay: Number of mice(with Colon 38 tumors) cured after treatment of 65 mg/kg/day dose given as 2 times in a day for 2 days out of 5 mice; type: functional
Mus musculus [11] = assay: In vivo antitumor activity against subcutaneous Colon 38 tumors in mice determined as delay in growth after 65 mg/kg/day dose given as 2 times in a day for 2 days; type: functional
Mus musculus [12] = assay: Number of mice(with Colon 38 tumors) cured after treatment of 8.9 mg/kg/day single dose out of 5 mice; type: functional; in short: as §2
Mus musculus [13] = assay: In vivo antitumor activity against subcutaneous Colon 38 tumors in mice determined as delay in growth after 8.9 mg/kg/day single dose; type: functional; in short: as §3
Mus musculus [14] = assay: Number of mice(with Colon 38 tumors) cured after treatment of 5.9 mg/kg/day single dose out of 5 mice; type: functional; in short: as §2
Mus musculus [15] = assay: Number of mice(with Colon 38 tumors) cured after treatment of 13.3 mg/kg/day single dose out of 5 mice; type: functional; in short: as §2
Mus musculus [16] = assay: In vivo antitumor activity against subcutaneous Colon 38 tumors in mice determined as delay in growth after 13.3 mg/kg/day single dose; type: functional; in short: as §3
Mus musculus [17] = assay: In vivo antitumor activity against subcutaneous Colon 38 tumors in mice determined as delay in growth after 5.9 mg/kg/day single dose; type: functional; in short: as §3
Mus musculus [18] = assay: Number of mice(with Colon 38 tumors) cured after treatment of 5.9 mg/kg/day single dose out of 10 mice; type: functional; in short: as §2
Mus musculus [19] = assay: Number of mice(with Colon 38 tumors) cured after treatment of 8.9 mg/kg/day single dose out of 4 mice; type: functional; in short: as §2
Mus musculus [20] = assay: Number of mice(with Colon 38 tumors) cured after treatment of 3.9 mg/kg/day single dose out of 4 mice; type: functional; in short: as §2
Mus musculus [21] = assay: Number of mice(with Colon 38 tumors) cured after treatment of 200 mg/kg/day dose given as 2 times in a day for 7 days out of 5 mice; type: functional
Mus musculus [22] = assay: In vivo antitumor activity against subcutaneous Colon 38 tumors in mice determined as delay in growth after 200 mg/kg/day dose given as 2 times in a day for 7 days; type: functional
Mus musculus [23] = assay: Number of mice(with Colon 38 tumors) cured after treatment of 13.3 mg/kg/day dose given as 3 times in a day for 4 days out of 5 mice; type: functional
Mus musculus [24] = assay: In vivo antitumor activity against subcutaneous Colon 38 tumors in mice determined as delay in growth after 13.3 mg/kg/day dose given as 3 times in a day for 4 days; type: functional
Mus musculus [25] = assay: Number of mice(with Colon 38 tumors) cured after treatment of 3.9 mg/kg/day dose given as 3 times in a day for 4 days out of 5 mice; type: functional
Mus musculus [26] = assay: In vivo antitumor activity against subcutaneous Colon 38 tumors in mice determined as delay in growth after 3.9 mg/kg/day dose given as 3 times in a day for 4 days; type: functional
Mus musculus [27] = assay: Number of mice(with Colon 38 tumors) cured after treatment of 2.6 mg/kg/day dose given as 3 times in a day for 4 days out of 5 mice; type: functional
Mus musculus [28] = assay: In vivo antitumor activity against subcutaneous Colon 38 tumors in mice determined as delay in growth after 2.6 mg/kg/day dose given as 3 times in a day for 4 days; type: functional
Mus musculus [29] = assay: Number of mice(with Colon 38 tumors) cured after treatment of 45 mg/kg/day dose given as 3 times in a day for 4 days out of 5 mice; type: functional
Mus musculus [30] = assay: In vivo antitumor activity against subcutaneous Colon 38 tumors in mice determined as delay in growth after 45 mg/kg/day dose given as 3 times in a day for 4 days; type: functional
Mus musculus [31] = assay: Number of mice(with Colon 38 tumors) cured after treatment of 65 mg/kg/day dose given as 3 times in a day for 4 days out of 5 mice; type: functional
Mus musculus [32] = assay: In vivo antitumor activity against subcutaneous Colon 38 tumors in mice determined as delay in growth after 65 mg/kg/day dose given as 3 times in a day for 4 days; type: functional

Compound: CN(C)CCNC(=O)c1cn(CCN(C)C)c(=O)c2cc3ccccc3nc12
- IC50 (Jurkat): 123 nM
- IC50 [1]: 50 nM
- IC50 (P388): 54 nM
- Ratio [2]: 0.8
- Ratio [3]: 1.1

Compound: COc1ccc(-n2cc(C(=O)NCCN(C)C)c3nc4c(C)cccc4cc3c2=O)cc1OC
- IC50 (Jurkat): 9.4 nM
- IC50 [1]: 4.4 nM
- Cures (Mus musculus [4]): 0
- Cures (Mus musculus [5]): 4
- Growth delay (Mus musculus [6]): 16 days
- Growth delay (Mus musculus [7]): >20 days
- IC50 (P388): 12 nM
- Ratio [2]: 1.3
- Ratio [3]: 1.5

Compound: Cc1cccc2cc3c(O)ncc(C(=O)NCCN(C)C)c3nc12
- IC50 (Jurkat): 26 nM
- IC50 [1]: 10 nM
- Cures (Mus musculus [8]): 0
- Growth delay (Mus musculus [9]): 14 days
- IC50 (P388): 11 nM
- Ratio [2]: 1.9
- Ratio [3]: 2.6

Compound: Cc1cc2c3c(cccc3n1)C(=O)c1cccc(C(=O)NCCN(C)C)c1-2
- Cures (Mus musculus [10]): 5
- Growth delay (Mus musculus [11]): >20 days
- Ratio [2]: 2.5
- Ratio [3]: 2.5

Compound: CN(C)CCNC(=O)c1cn(C)c(=O)c2cc3ccccc3nc12
- IC50 (P388): 14 nM

Compound: Cc1cccc2cc3c(=O)n([C@@H](C)c4ccccc4)cc(C(=O)NCCN(C)C)c3nc12
- IC50 (Jurkat): 1070 nM
- IC50 [1]: 161 nM
- IC50 (P388): 590 nM
- Ratio [2]: 0.8
- Ratio [3]: 1.1

Compound: Cc1cccc2cc3c(NCCN(C)C)ncc(C(=O)NCCN(C)C)c3nc12
- Cures (Mus musculus [12]): 0
- Growth delay (Mus musculus [13]): 6 days
- IC50 (P388): 2.4 nM

Compound: CCCCn1cc(C(=O)NCCN(C)C)c2nc3c(C)cccc3cc2c1=O
- IC50 (Jurkat): 51 nM
- IC50 [1]: 15 nM
- Cures (Mus musculus [14]): 0
- Cures (Mus musculus [15]): 5
- Growth delay (Mus musculus [16]): >20 days
- Growth delay (Mus musculus [17]): 18 days
- IC50 (P388): 14 nM
- Ratio [2]: 2.3
- Ratio [3]: 3

Compound: Cc1cccc2cc3c(=O)n(CCN(C)C)cc(C(=O)NCCN(C)C)c3nc12
- IC50 (Jurkat): 8.5 nM
- IC50 [1]: 3.7 nM
- Cures (Mus musculus [14]): 0
- Growth delay (Mus musculus [17]): 14 days
- IC50 (P388): 6.8 nM
- Ratio [2]: 0.7
- Ratio [3]: 0.9

Compound: Cc1cccc2cc3c(=O)n(C)cc(C(=O)NCCN(C)C)c3nc12
- IC50 (Jurkat): 6.7 nM
- IC50 [1]: 1.7 nM
- Cures (Mus musculus [18]): 10
- Cures (Mus musculus [19]): 4
- Cures (Mus musculus [20]): 4
- Growth delay (Mus musculus [7]): >20 days
- Growth delay (Mus musculus [17]): >20 days
- Growth delay (Mus musculus [13]): >20 days
- IC50 (P388): 2.1 nM
- Ratio [2]: 5.6
- Ratio [3]: 7.9

Compound: Cc1cccc2cc3c(=O)n(CCN(C)CCCN(C)CCn4cc(C(=O)NCCN(C)C)c5nc6c(C)cccc6cc5c4=O)cc(C(=O)NCCN(C)C)c3nc12
- IC50 (Jurkat): 1 nM
- IC50 [1]: 4.7 nM
- IC50 (P388): 22 nM
- Ratio [2]: 0.3
- Ratio [3]: 0.4

Compound: CN(C)CCNC(=O)c1cccc2cc3ccccc3nc12
- Cures (Mus musculus [21]): 0
- Growth delay (Mus musculus [22]): 13 days
- IC50 (P388): 71 nM

Compound: COc1cc(NS(C)(=O)=O)ccc1Nc1c2ccccc2nc2ccccc12 [AMSACRINE]
- Cures (Mus musculus [23]): 0
- Growth delay (Mus musculus [24]): 2 days

Compound: CC[C@@]1(O)C(=O)OCc2c1cc1n(c2=O)Cc2cc3ccccc3nc2-1 [CAMPTOTHECIN]
- Ratio [2]: 2
- Ratio [3]: 1.4

Compound: COc1cccc2c1C(=O)c1c(O)c3c(c(O)c1C2=O)C[C@@](O)(C(C)=O)C[C@@H]3O[C@H]1C[C@H](N)[C@H](O)[C@H](C)O1 [DAUNORUBICIN]
- Cures (Mus musculus [25]): 0
- Growth delay (Mus musculus [26]): 0 days

Compound: COc1cccc2c1C(=O)c1c(O)c3c(c(O)c1C2=O)C[C@@](O)(C(=O)CO)C[C@@H]3O[C@H]1C[C@H](N)[C@H](O)[C@H](C)O1 [DOXORUBICIN]
- Cures (Mus musculus [27]): 0
- Growth delay (Mus musculus [28]): 8 days
- Ratio [2]: 4.4
- Ratio [3]: 13

Compound: COc1cc([C@@H]2c3cc4c(cc3[C@@H](O[C@@H]3O[C@@H]5CO[C@@H](C)O[C@H]5[C@H](O)[C@H]3O)[C@H]3COC(=O)[C@H]23)OCO4)cc(OC)c1O [ETOPOSIDE]
- IC50 (Jurkat): 160 nM
- IC50 [1]: 180 nM
- Cures (Mus musculus [29]): 0
- Growth delay (Mus musculus [30]): 1.5 days
- IC50 (P388): 150 nM
- Ratio [2]: 13
- Ratio [3]: 90

Compound: CCc1c2c(nc3ccc(OC(=O)N4CCC(N5CCCCC5)CC4)cc13)-c1cc3c(c(=O)n1C2)COC(=O)[C@]3(O)CC [IRINOTECAN]
- Cures (Mus musculus [31]): 0
- Growth delay (Mus musculus [32]): 7 days

Compound: O=C1c2c(O)ccc(O)c2C(=O)c2c(NCCNCCO)ccc(NCCNCCO)c21 [MITOXANTRONE]
- Cures (Mus musculus [25]): 0
- Growth delay (Mus musculus [26]): 2 days
